Experimental data pooled from the literature.
Each line is one published result; the experiments were not run side by side.
Cell line: MCF7
Observed: cell growth or viability

COc1cc(C(CC(=O)c2ccc(C)cc2)NCCc2ccc(O)c(O)c2)ccc1O (stereo not shown) — TGI (MTT): 10.1 µM
COc1ccc(C(=O)/C=C/c2cccc3ccccc23)cc1S(N)(=O)=O — inhibition (SRB; 10 µM): 160%
CCCCCCCC(=O)NCC(=O)OC — inhibition (MTT; 10 µM, 48 h): 45%
CCOCCOCCOCCNC(=S)NCCCC[C@H](NS(C)(=O)=O)C(=O)N[C@@H](C)C(=O)N[C@@H](CCCNC(=N)N)C(N)=O — EC50 (MTT; 72 h): > 100 µM
COc1ccc(C(=O)/C=C/c2ccc(Cl)c(Cl)c2)cc1S(N)(=O)=O — inhibition (SRB; 10 µM): 149%
CSc1ccc(-c2nc3ccc(C)cc3n2Cc2ccccc2)cc1 — IC50 (MTT): 29 µM
COc1cccc2c1C(=O)c1c(O)c3c(c(O)c1C2=O)C[C@@](O)(C(=O)CO)C[C@@H]3O[C@H]1C[C@H](N)[C@H](O)[C@H](C)O1 — IC50 (MTT; 48 h): 3.1 µM
COc1ccccc1/C=C/C(=O)c1ccc(OC)c(S(N)(=O)=O)c1 — GI50 (SRB; 48 h): 2.7 µM
C[C@@H](NC(=O)[C@H](CCCCNC(=O)C(F)(F)F)NS(C)(=O)=O)C(=O)N[C@@H](CCCNC(=N)N)C(N)=O — EC50 (MTT; 72 h): 47.6 to 62.8 µM
CCOc1cc(-c2nc3ccc(C)cc3[nH]2)ccc1O — IC50 (MTT; 48 h): 54.9 µM
COc1ccc(C(=O)/C=C/c2cccnc2)cc1S(N)(=O)=O — inhibition (SRB; 10 µM): 93%
C=CCn1c(-c2ccc([N+](=O)[O-])cc2)nc2ccccc21 — IC50 (MTT): 34.1 µM
C[C@]12CC[C@@H]3c4ccc(O)cc4CC[C@H]3[C@@H]1CC[C@@H]2O — EC50 (ATP luminescence; 72 h): 22.5 µM
COc1cc(C(CC(=O)c2ccc(Br)cc2)NCCc2ccc(O)c(O)c2)ccc1O (stereo not shown) — TGI (MTT): 0.4 µM
COc1ccc(C(=O)/C=C/c2cc3c(cc2Br)OCO3)cc1S(N)(=O)=O — inhibition (SRB; 10 µM): 102%
CCCCCCCCCCCCNC(=S)NCCCC[C@H](NC(=O)OCc1ccccc1)C(=O)N[C@@H](C)C(=O)N[C@@H](CCCNC(=N)N)C(N)=O — EC50 (MTT; 72 h): 64.7 to 76.6 µM
COc1ccc(Cc2nc(/N=C3\NC(=O)N(C)C3=O)n(C)c2Cc2ccc(O)cc2)cc1 — EC50: 5.9 µM
COc1cc(C(CC(=O)c2ccc([N+](=O)[O-])cc2)NCCc2ccc(O)c(O)c2)ccc1O (stereo not shown) — TGI (MTT): 0.29 µM
Clc1ccc(-c2nc3ccccc3n2Cc2ccccc2)cc1 — IC50 (MTT): 40.2 µM
COc1cc(CNC(=O)CCCC/C=C/C(C)C)ccc1O — inhibition (SRB; 10 µM): 24%
Clc1ccc(-c2nc3ccccc3n2Cc2ccccc2)cc1Cl — IC50 (MTT): 62.4 µM
COc1cc(C(CC(=O)c2ccc(Cl)cc2)NCCc2ccc(O)c(O)c2)ccc1O (stereo not shown) — TGI (MTT): 3.05 µM
Cc1ccc2nc(-c3ccncc3)[nH]c2c1 — IC50 (MTT; 48 h): 54.6 µM
COc1ccc(C(=O)/C=C/c2cccc(Cl)c2Cl)cc1S(N)(=O)=O — inhibition (SRB; 10 µM): 140%
COc1cccc(-c2nc3ccccc3[nH]2)c1 — IC50 (MTT; 48 h): 51.4 µM
COc1ccc(C(=O)/C=C/c2ccc3c(c2)OCCO3)cc1S(N)(=O)=O — inhibition (SRB; 10 µM): 77%
Cc1ccc2nc(-c3ccc([N+](=O)[O-])cc3)n(Cc3ccc(Cl)cc3)c2c1 — IC50 (MTT): 6.24 µM
COc1ccc(C(=O)/C=C/c2cccc(Cl)c2)cc1S(N)(=O)=O — inhibition (SRB; 10 µM): 167%
